In data set [1] the test system is Hepatocyte. Nature of the data set: Drug metabolism in Wistar rat hepatocytes assessed as ratio of O-sulfonate II metabolite level to parent compound level at 50 uM incubated for 6 hrs by HPLC and LC-MS/Ms method. Format: ADME, cell-based. The method, boiled down:
(§1)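 Hepatocytes freshly isolated from male rat liver by two-step collagenase perfusion; only cells with ≥80% viability (trypan blue) were used. Cells at 2 × 10^6 cells/mL were shaken at 37 °C for 6 h with substrate at 50 μM, added in methanol (1% final volume). Reactions were stopped with acetonitrile. Metabolites were identified against authentic standards and by ESI LC–MS. Ratios are metabolite:parent compound.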

For data set [2], the system named is Hepatocyte. Description: Drug metabolism in Wistar rat hepatocytes assessed as ratio of O-sulfonate I metabolite level to parent compound level at 50 uM incubated for 6 hrs by HPLC and LC-MS/Ms method. The class given is ADME, cell-based. In short, it runs like this: as §1
The subject of data set [3] is Hepatocyte. Nature of the data set: Drug metabolism in Wistar rat hepatocytes assessed as ratio of N-glucuronide metabolite level to parent compound level at 50 uM incubated for 6 hrs by HPLC and LC-MS/Ms method. The class given is ADME, cell-based. In short, it runs like this: as §1
Data set [4] concerns Hepatocyte. Description: Drug metabolism in Wistar rat hepatocytes assessed as ratio of 10,11-epoxide metabolite level to parent compound level at 50 uM incubated for 6 hrs by HPLC and LC-MS/Ms method. Format: ADME, cell-based. The method, boiled down: as §1
The subject of data set [5] is Hepatocyte. Description: Stability in Wistar rat hepatocytes assessed as metabolite formation at >200 uM incubated for 6 hrs by HPLC and LC-MS/Ms method. The class given is ADME, cell-based. In short, it runs like this:
(§2)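 Male rat hepatocytes were isolated by collagenase perfusion (≥80% viable) and suspended at 2 × 10^6 cells/mL. They were incubated 6 h at 37 °C with substrate at typically 50–1000 μM, added in methanol (1% final volume); one analogue was tested only at 50 and 200 μM, added in acetonitrile. The reaction was stopped with acetonitrile, and the supernatant was concentrated and analysed by HPLC-UV and ESI LC–MS.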

For data set [6], the system named is Hepatocyte. Description: Stability in Wistar rat hepatocytes assessed as 10,11-epoxide N-glucuronide metabolite formation at 100 uM incubated for 6 hrs by HPLC and LC-MS/Ms method. The class given is ADME, cell-based. The method, boiled down: as §2
Data set [7] deals with Hepatocyte. Description: Stability in Wistar rat hepatocytes assessed as 10,11-epoxide N-glucuronide metabolite formation at 200 uM incubated for 6 hrs by HPLC and LC-MS/Ms method. Format: ADME, cell-based. In short, it runs like this: as §2
The subject of data set [8] is Hepatocyte. Nature of the data set: Drug metabolism in Wistar rat hepatocytes assessed as ratio of epoxide N-glucuronide metabolite level to parent compound level at 50 uM incubated for 6 hrs by HPLC and LC-MS/Ms method. The class given is ADME, cell-based. In short, it runs like this:
as §1

The subject of data set [9] is Liver microsomes. Nature of the data set: Stability in human liver microsomes assessed as dioxygenated metabolite formation at 50 uM incubated for 60 mins by HPLC and LC-MS/Ms method. Format: ADME, Microsome. To be noted: 1 h. The method, boiled down: (§3)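 Pooled human liver microsomes (150 donors, both sexes), 1 mg/mL protein, with substrate at 50 μM and NADPH at 1 mM. Incubated in 0.1 M potassium phosphate, pH 7.4, for 60 min at 37 °C; controls lacked NADPH. The reaction was stopped with ice-cold acetonitrile, and the supernatant was dried, reconstituted in methanol/water and analysed by HPLC-UV and ESI LC–MS (4000 Qtrap).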

Data set [10] in a line: Drug metabolism in human liver microsomes assessed as compound turnover at 50 uM incubated for 60 mins by HPLC and LC-MS/Ms method. The class given is ADME, Microsome. Conditions: read-out: Drug metabolism; call rule not given here. The method, boiled down:
as §3
For orientation: Microsomes from liver hold many membrane-bound enzymes, among them those of drug oxidation.

Data set [11] deals with Liver microsomes. Nature of the data set: Stability in human liver microsomes assessed as diol formation at 50 uM incubated for 60 mins by HPLC and LC-MS/Ms method. Format: ADME, Microsome. To be noted: 1 h. In short, it runs like this:
as §3

Data set [12] relates to Liver microsomes. Nature of the data set: Stability in human liver microsomes assessed as oxidative defluorination at 50 uM incubated for 60 mins by HPLC and LC-MS/Ms method. The class given is ADME, Microsome. To be noted: 1 h. In short, it runs like this: as §3
Data set [13] concerns Hepatocyte. Description: Stability in Wistar rat hepatocytes assessed as 10,11-epoxide N-glucuronide metabolite formation at 500 uM incubated for 6 hrs by HPLC and LC-MS/Ms method. The class given is ADME, cell-based. In short, it runs like this: as §2
Data set [14] deals with Liver microsomes. Description: Drug metabolism in human liver microsomes assessed as 10,11 epoxidation level at 50 uM incubated for 60 mins by HPLC and LC-MS/Ms method. Format: ADME, Microsome. Conditions: 1 h. The method, boiled down:
as §3

Data set [15] relates to Hepatocyte. Description: Drug metabolism in Wistar rat hepatocytes assessed as GSH adduct formation at 50 uM incubated for 6 hrs by HPLC and LC-MS/Ms method. Format: ADME, cell-based. The method, boiled down: as §1
The subject of data set [16] is Hepatocyte. Description: Stability in Wistar rat hepatocytes assessed as 10,11-epoxide N-glucuronide metabolite formation at 1 mM incubated for 6 hrs by HPLC and LC-MS/Ms method. To be noted: 1000 µM. The class given is ADME, cell-based. The method, boiled down:
as §2

SMILES strings stand for the structures.

For the compound `NC(=O)N1c2ccccc2C=Cc2cc(Br)ccc21`, the Stability entry in the data set with Hepatocyte [1] and in the data set with Hepatocyte [2] was “Stable” throughout.

On to `NC(=O)N1c2ccc(Br)cc2C=Cc2cc(Br)ccc21`, for which the results for the Ratio in the data set on Hepatocyte [3] and in the data set with Hepatocyte [4] were 0.27 and 0.19, respectively. The Stability result in the data set on Hepatocyte [1], in the data set on Hepatocyte [5], in the data set on Hepatocyte [6] and with Hepatocyte [2] was “Stable” in each case.

With `NC(=O)N1c2ccc(Cl)cc2C=Cc2cc(Cl)ccc21`, the Ratio with Hepatocyte [3] is listed as 0.22; in the data set on Hepatocyte [4] it was 0.14; in the data set with Hepatocyte [8] it was 0.21. The Stability result with Hepatocyte [7], in the data set with Hepatocyte [1], in the data set on Hepatocyte [5] and with Hepatocyte [2] was “Stable” in each case.

`NC(=O)N1c2ccc(F)cc2C=Cc2cc(F)ccc21`: the Stability entry with Liver microsomes [9], with Hepatocyte [1], in the data set with Liver microsomes [11], in the data set with Hepatocyte [5], with Liver microsomes [12] and with Hepatocyte [13] was “Stable” in each case. Besides, the Stability entry with Hepatocyte [2] was “Stable”. Further, the Ratio in the data set on Hepatocyte [3] stood at 0.18; in the data set on Hepatocyte [4], 0.07; in the data set with Hepatocyte [8], 0.02. The metabolised at 1 h, 50 µM in data set [10] was determined as 1%. Moreover, in the data set with Liver microsomes [14], the Drug metabolism entry is “Active”.

As to `NC(=O)N1c2ccccc2C=Cc2cc(F)ccc21`, the Ratio was 0.784 in the data set on Hepatocyte [3], 0.28 in the data set with Hepatocyte [4], 0.41 in the data set with Hepatocyte [1] and 0.15 in the data set on Hepatocyte [8]. The Stability result in the data set on Hepatocyte [7], in the data set with Hepatocyte [5] and in the data set on Hepatocyte [2] was “Stable” each time.

As to `NC(=O)N1c2ccccc2C=Cc2cc(Cl)ccc21`, the results for the Ratio in the data set with Hepatocyte [3], in the data set on Hepatocyte [4] and in the data set with Hepatocyte [8] were 2.04, 0.21 and 0.11, respectively. The Stability result in the data set on Hepatocyte [1], in the data set on Hepatocyte [5], in the data set with Hepatocyte [13] and with Hepatocyte [2] was “Stable” each time.

`NC(=O)N1c2ccccc2C=Cc2ccccc21` [CARBAMAZEPINE]: the Drug metabolism entry with Hepatocyte [15] and in the data set on Liver microsomes [14] was “Active” each time. The Stability result in the data set with Liver microsomes [9], in the data set with Hepatocyte [16], in the data set with Liver microsomes [11] and in the data set with Hepatocyte [5] was “Stable” throughout. Moreover, the Ratio with Hepatocyte [3] came to 0.63; in the data set on Hepatocyte [4], 0.52; in the data set with Hepatocyte [1], 0.32; with Hepatocyte [8] it was 0.24; in the data set with Hepatocyte [2], 0.08. Besides, in data set [10], the metabolised at 1 h, 50 µM was found to be 1%.

(Values after ChEMBL document CHEMBL2176913, “Haloarene derivatives of carbamazepine with reduced bioactivation liabilities: 2-monohalo and 2,8-dihalo derivatives” (J Med Chem, 2012).)
